Where two headings read alike, the source gives them in different places.
Tests used:
[1] = Spectroelectrochemical midpoint potential of the NO complex; assay type: physicochemical, Rhodnius prolixus; details: NO bound
In short: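 Spectroelectrochemistry of ~0.05 mM E. coli-expressed protein in 0.1 M sodium phosphate or acetate at pH 5.5, 6.5 and 7.5, 27 ± 1 °C. SNAP supplied NO at a level fully complexing both oxidation states. Ag/AgCl reference ([…] mV vs SHE). Absorbance versus applied potential fit to Nernst equation; pH dependence and mutant−standard differences derived.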

[2] = NO bound, cited from earlier work
[3] = NO binding constant to Fe; design: species or system Rhodnius prolixus; details: pH 7.5
[4] = ligand-free, cited from earlier work
[5] = read-out: Kd for NO dissociation, Fe(III), cited from earlier work
[6] = Spectroelectrochemical midpoint potential, ligand-free; assay type: physicochemical, Rhodnius prolixus; details: ligand-free
[7] = Imidazole binding constant to Fe; design: species or system Rhodnius prolixus; details: pH 5.5

| Molecule | NO formation constant Kf, Fe(III) form ([3]; listed as M0-containing NP1) | Kd ([3]; read-out: NO dissociation constant Kd, Fe(III) form) | increase of imidazole binding constant compared to wild-type [7] | Em,NO ([1]; pH 6.5, 27 °C) | Em,NO ([2]; pH 5.5, 27 °C ref 15) | Em,NO ([2]; pH 7.5, 27 °C ref 15) | Em ([4]; pH 5.5, 27 °C ref 15) | Em ([4]; pH 7.5, 27 °C ref 15) | Kd ([5]; pH 5.5 ref 19) | Kd ([5]; pH 7.5 ref 19) | Em,NO ([1]; pH 7.5, 27 °C) | ΔpHΔ(Em,NO) = ΔEm,NO(pH7.5) − ΔEm,NO(pH5.5) [1] | ΔEm,NO = Em(mutant)−Em(standard) ([1]; pH 5.5) | Em,NO ([1]; pH 5.5, 27 °C) | ΔEm,NO = Em(mutant)−Em(standard) ([1]; pH 6.5) | ΔEm,NO = Em(mutant)−Em(standard) ([1]; pH 7.5) | ΔEm = Em(mutant)−Em(standard) ([6]; pH 5.5) | Em ([6]; pH 5.5, 27 °C) | ΔEm = Em(mutant)−Em(standard) ([6]; pH 7.5) | Em ([6]; pH 7.5, 27 °C) |
| --- | --- | --- | --- | --- | --- | --- | --- | --- | --- | --- | --- | --- | --- | --- | --- | --- | --- | --- | --- | --- |
| NP4: recombinant wild-type nitrophorin 4 of Rhodnius prolixus, native A1 as first residue (protein, UniProt Q94734 22-205, looked up) Nitrophorin-4: ACTKNAIAQTGFNKDKYFNGDVWYVTDYLDLEPDDVPKRYCAALAAGTASGKLKEALYHYDPKTQDTFYDVSELQVESLGKYTANFKKVDKNGNVKVAVTAGNYYTFTVMYADDSSALIHTCLHKGNKDLGDLYAVLNRNKDAAAGDKVKSAVSAATLEFSKFISTKENNCAYDNDSLKSLLTK |  |  |  | 44±2 mV vs. SHE | 94±5 mV vs. SHE |  | −259±2 mV vs. SHE | −278±4 mV vs. SHE | 0.05 µM | 0.12 µM | 59±2 mV vs. SHE |  |  |  |  |  |  |  |  |  |
| NP4-D30A: site-directed mutant of NP4, D30 replaced by Ala (protein, UniProt Q94734 22-205, looked up, variant D30A) Nitrophorin-4: ACTKNAIAQTGFNKDKYFNGDVWYVTDYLALEPDDVPKRYCAALAAGTASGKLKEALYHYDPKTQDTFYDVSELQVESLGKYTANFKKVDKNGNVKVAVTAGNYYTFTVMYADDSSALIHTCLHKGNKDLGDLYAVLNRNKDAAAGDKVKSAVSAATLEFSKFISTKENNCAYDNDSLKSLLTK |  |  |  | 163±4 mV vs. SHE |  |  |  |  |  |  |  | 53±6 mV | 87±5 mV | 181±2 mV vs. SHE | 119±5 mV | 139±2 mV | 46±2 mV | −213±1 mV vs. SHE | 62±4 mV | −216±2 mV vs. SHE |

Continued, in another order:

| NO formation constant Kf, Fe(III) form ([3]; listed as M0-containing NP1) | Kd ([3]; read-out: NO dissociation constant Kd, Fe(III) form) | increase of imidazole binding constant compared to wild-type [7] | Molecule | Em,NO ([1]; pH 6.5, 27 °C) | Em,NO ([2]; pH 5.5, 27 °C ref 15) | Em,NO ([2]; pH 7.5, 27 °C ref 15) | Em ([4]; pH 5.5, 27 °C ref 15) | Em ([4]; pH 7.5, 27 °C ref 15) | Kd ([5]; pH 5.5 ref 19) | Kd ([5]; pH 7.5 ref 19) | Em,NO ([1]; pH 7.5, 27 °C) | ΔpHΔ(Em,NO) = ΔEm,NO(pH7.5) − ΔEm,NO(pH5.5) [1] | ΔEm,NO = Em(mutant)−Em(standard) ([1]; pH 5.5) | Em,NO ([1]; pH 5.5, 27 °C) | ΔEm,NO = Em(mutant)−Em(standard) ([1]; pH 6.5) | ΔEm,NO = Em(mutant)−Em(standard) ([1]; pH 7.5) | ΔEm = Em(mutant)−Em(standard) ([6]; pH 5.5) | Em ([6]; pH 5.5, 27 °C) | ΔEm = Em(mutant)−Em(standard) ([6]; pH 7.5) | Em ([6]; pH 7.5, 27 °C) |
| --- | --- | --- | --- | --- | --- | --- | --- | --- | --- | --- | --- | --- | --- | --- | --- | --- | --- | --- | --- | --- |
| 1e+06 M⁻¹ | 1 µM |  | NP1: recombinant wild-type nitrophorin 1 of Rhodnius prolixus, NO-carrying heme protein, with M0 present (protein, UniProt Q26239 24-207, looked up, N-terminal Met0 retained) Nitrophorin-1: KCTKNALAQTGFNKDKYFNGDVWYVTDYLDLEPDDVPKRYCAALAAGTASGKLKEALYHYDPKTQDTFYDVSELQEESPGKYTANFKKVEKNGNVKVDVTSGNYYTFTVMYADDSSALIHTCLHKGNKDLGDLYAVLNRNKDTNAGDKVKGAVTAASLKFSDFISTKDNKCEYDNVSLKSLLTK | 118±3 mV vs. SHE | 154±5 mV vs. SHE | 127±4 mV vs. SHE | −274±2 mV vs. SHE | −303±4 mV vs. SHE |  |  |  |  |  |  |  |  |  |  |  |  |
|  |  | 1 log unit | NP4-E55Q: site-directed mutant of NP4, buried E55 replaced by Gln (protein, UniProt Q94734 22-205, looked up, variant E55Q) Nitrophorin-4: ACTKNAIAQTGFNKDKYFNGDVWYVTDYLDLEPDDVPKRYCAALAAGTASGKLKQALYHYDPKTQDTFYDVSELQVESLGKYTANFKKVDKNGNVKVAVTAGNYYTFTVMYADDSSALIHTCLHKGNKDLGDLYAVLNRNKDAAAGDKVKSAVSAATLEFSKFISTKENNCAYDNDSLKSLLTK | 67±2 mV vs. SHE |  |  |  |  |  |  | 126±2 mV vs. SHE | 73±6 mV | −6±5 mV | 88±1 mV vs. SHE | 23±3 mV | 67±2 mV | 68±3 mV | −191±3 mV vs. SHE | 82±4 mV | −196±2 mV vs. SHE |
